{"source": "paper PMC12017310", "about": "(Science Advances, 2025)", "key": {"CDK12": {"target": "CDK12 (Homo sapiens, UniProt Q9NYV4)", "sequence (Q9NYV4 whole entry)": "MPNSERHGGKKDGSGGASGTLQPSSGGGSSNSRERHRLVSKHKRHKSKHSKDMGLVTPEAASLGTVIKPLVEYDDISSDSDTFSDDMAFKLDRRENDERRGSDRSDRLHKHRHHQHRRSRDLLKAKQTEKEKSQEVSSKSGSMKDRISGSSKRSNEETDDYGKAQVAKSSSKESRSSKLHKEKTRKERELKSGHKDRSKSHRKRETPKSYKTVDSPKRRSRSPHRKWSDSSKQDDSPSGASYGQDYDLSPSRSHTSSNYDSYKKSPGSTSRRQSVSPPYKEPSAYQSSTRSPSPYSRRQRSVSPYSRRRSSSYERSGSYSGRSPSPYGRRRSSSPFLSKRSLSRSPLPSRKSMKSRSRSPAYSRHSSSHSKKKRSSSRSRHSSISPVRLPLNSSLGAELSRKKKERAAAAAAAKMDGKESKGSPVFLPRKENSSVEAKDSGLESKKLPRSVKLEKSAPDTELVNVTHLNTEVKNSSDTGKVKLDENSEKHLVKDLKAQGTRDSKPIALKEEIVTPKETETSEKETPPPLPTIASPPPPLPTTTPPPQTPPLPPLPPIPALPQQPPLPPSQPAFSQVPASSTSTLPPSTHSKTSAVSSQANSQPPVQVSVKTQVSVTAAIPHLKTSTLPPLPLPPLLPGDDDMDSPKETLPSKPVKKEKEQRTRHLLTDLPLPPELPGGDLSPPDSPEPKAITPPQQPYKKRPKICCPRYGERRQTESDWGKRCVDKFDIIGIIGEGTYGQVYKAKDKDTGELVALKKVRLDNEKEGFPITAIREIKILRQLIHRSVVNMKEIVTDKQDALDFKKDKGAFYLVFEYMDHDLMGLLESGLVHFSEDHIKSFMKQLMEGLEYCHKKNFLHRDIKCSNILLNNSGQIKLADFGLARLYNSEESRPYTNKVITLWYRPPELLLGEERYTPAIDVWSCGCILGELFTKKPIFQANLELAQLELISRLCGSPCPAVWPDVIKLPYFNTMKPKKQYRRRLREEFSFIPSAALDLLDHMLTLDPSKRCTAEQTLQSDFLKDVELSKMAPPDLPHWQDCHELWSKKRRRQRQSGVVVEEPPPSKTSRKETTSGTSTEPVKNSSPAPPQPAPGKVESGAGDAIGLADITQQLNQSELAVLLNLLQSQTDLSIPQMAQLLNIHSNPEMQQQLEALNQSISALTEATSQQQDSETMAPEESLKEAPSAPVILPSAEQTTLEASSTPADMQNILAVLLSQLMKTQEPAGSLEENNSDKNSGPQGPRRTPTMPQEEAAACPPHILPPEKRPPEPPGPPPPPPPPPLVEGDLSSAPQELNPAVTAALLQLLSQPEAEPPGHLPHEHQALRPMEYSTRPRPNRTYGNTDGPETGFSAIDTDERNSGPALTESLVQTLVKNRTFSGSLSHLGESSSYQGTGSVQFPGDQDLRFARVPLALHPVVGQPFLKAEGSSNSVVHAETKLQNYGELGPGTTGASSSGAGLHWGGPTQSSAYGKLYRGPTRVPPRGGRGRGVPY", "sequence (O75909 whole entry partner)": "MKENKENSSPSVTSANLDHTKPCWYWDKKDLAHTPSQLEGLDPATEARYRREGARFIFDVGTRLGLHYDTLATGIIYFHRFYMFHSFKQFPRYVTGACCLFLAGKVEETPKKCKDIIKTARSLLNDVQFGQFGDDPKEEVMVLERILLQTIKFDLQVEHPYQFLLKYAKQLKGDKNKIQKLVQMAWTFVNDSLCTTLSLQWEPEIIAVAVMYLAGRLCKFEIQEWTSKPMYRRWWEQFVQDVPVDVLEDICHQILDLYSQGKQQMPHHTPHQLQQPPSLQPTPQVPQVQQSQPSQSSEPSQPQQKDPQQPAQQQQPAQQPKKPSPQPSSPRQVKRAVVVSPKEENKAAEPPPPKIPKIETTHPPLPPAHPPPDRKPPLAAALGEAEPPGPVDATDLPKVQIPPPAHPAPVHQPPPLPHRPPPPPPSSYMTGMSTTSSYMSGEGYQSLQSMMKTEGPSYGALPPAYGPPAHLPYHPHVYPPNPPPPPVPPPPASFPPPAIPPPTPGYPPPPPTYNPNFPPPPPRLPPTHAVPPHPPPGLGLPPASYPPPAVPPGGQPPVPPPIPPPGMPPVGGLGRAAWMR", "experiment": "Western blot of CDK12 in PCa cell lines", "type": "cell-based", "details": "22Rv1, MG132 pre-treatment 2 hours, then BSJ-5-63", "summary_of_the_method": "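Equal protein amounts separated by SDS-PAGE and transferred to PVDF. Primary antibodies in 5% BSA/TBST overnight at 4°C; secondary antibody 1 h at room temperature. Blots shown are representative of three independent experiments.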"}, "[1]": {"test_system": "CDK12-KO 22Rv1 xenografts", "experiment": "In vivo CDK12-KO 22Rv1 xenograft model", "design": "species or system male SCID mice", "details": "olaparib 50 mg/kg, p.o., daily", "summary_of_the_method": "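CDK12-KO (two sgRNAs) and AAVS1-control 22Rv1 cells made by lentiviral spin infection of Cas9-expressing cells (blasticidin 20 μg/ml). Implanted subcutaneously (5 × 10^6 with Matrigel). At ~150 mm3, each line randomised to vehicle p.o. or PARP inhibitor 50 mg/kg p.o. daily for 3 weeks (or until 2 cm tumour length). Tumours excised and weighed.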"}, "BID-PC4 PDX": {"test_system": "BID-PC4 PDX", "experiment": "In vivo BID-PC4 PDX model", "design": "species or system male SCID mice", "details": "BSJ-5-63 25 mg/kg ip; olaparib 50 mg/kg p.o.", "summary_of_the_method": "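Tumour bits in 50 μl PBS plus 50 μl Matrigel implanted subcutaneously (right flank) into intact male SCID mice. At ~150 mm3, randomised into four groups (n = 5): vehicle (5% DMSO/15% Solutol HS-15/80% saline) p.o., PARP inhibitor 50 mg/kg p.o., test compound 25 mg/kg ip, or sequential combination. Body weight recorded daily. Run for 3 weeks or until 2 cm tumour length; tumours excised and weighed.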"}, "PCa cells": {"test_system": "PCa cells", "experiment": "Colony formation assay", "type": "cell-based, human", "details": "cell viability and colony formation assays", "summary_of_the_method": "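Seeding was 30,000 cells/well for 22Rv1 (six-well plates), with overnight attachment before treatment. Colonies grown 14 days at 37°C, 5% CO2, with weekly medium change. Stained with 0.1% crystal violet and quantified by image analysis. Three independent experiments.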"}, "22Rv1 xenografts": {"test_system": "22Rv1 xenografts", "experiment": "In vivo 22Rv1 xenograft model", "design": "species or system male SCID mice", "details": "BSJ-5-63 25 mg/kg ip; olaparib 50 mg/kg p.o.", "summary_of_the_method": "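22Rv1 cells (5 × 10^6 in 50 μl plus 50 μl Matrigel) injected subcutaneously into the right flank; n = 5/group, randomised at ~150 mm3. Volume = length × width² × 0.5. Monotherapy: 50 mg/kg ip daily or 1 day on/2 days off for 12 days; vehicle 5% DMSO/15% Solutol HS-15/80% saline. Sequential arms: test compound 25 mg/kg ip and PARP inhibitor 50 mg/kg p.o. Tumours weighed; H&E and cleaved caspase-3 IHC performed.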"}, "DU145 xenografts": {"test_system": "DU145 xenografts", "experiment": "In vivo DU145 xenograft model", "design": "species or system male SCID mice", "details": "BSJ-5-63 25 mg/kg ip; olaparib 50 mg/kg p.o.", "summary_of_the_method": "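DU145 xenografts were set up subcutaneously with Matrigel in the right flank. At ~150 mm3, mice were randomised into four groups (n = 5): vehicle p.o., PARP inhibitor 50 mg/kg p.o., test compound 25 mg/kg ip, or sequential combination. Dosing volume 0.1 ml/10 g. Body weight recorded daily. Study ended after 3–4 weeks or at 2 cm tumour length.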"}, "[2]": {"experiment": "In vitro mouse liver microsomal stability assay", "type": "in vitro ADME", "details": "liver microsomes", "summary_of_the_method": "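Mouse liver microsomes (0.5 mg/ml) incubated with 1 μM test compound at 37°C with NADPH cofactor (1 mM).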"}}, "note": "Peptide text beside a SMILES is read from it. * marks the point of attachment. Cbz = O=C(OCc1ccccc1)*"}
{"smiles": "CC(C)C[C@@H](C=O)NC(=O)[C@H](CC(C)C)NC(=O)[C@H](CC(C)C)NC(=O)OCc1ccccc1", "note": "[MG132] (Cbz-Leu-Leu-Leu-aldehyde)", "values": [{"measurement": "BSJ-5-63–induced degradation of CDK12/7/9 after pretreatment with the proteasome inhibitor", "setting": "CDK12", "value": "rescued"}]}
{"smiles": "O=C(c1cc(Cc2n[nH]c(=O)c3ccccc23)ccc1F)N1CCN(C(=O)C2CC2)CC1", "note": "[Olaparib]", "values": [{"measurement": "tumor growth of CDK12-KO 22Rv1 xenografts", "setting": "[1]; 3 weeks", "value": "marked sensitivity"}, {"measurement": "tumor weight of CDK12-KO 22Rv1 xenografts", "setting": "[1]; day 21", "value": "reduction in tumor weight"}, {"measurement": "BID-PC4 PDX tumor growth, monotherapy", "setting": "BID-PC4 PDX", "value": "insensitive"}, {"measurement": "sensitivity of CDK12-KO 22Rv1 cells compared with AAVS1 control", "setting": "PCa cells", "value": "significantly enhanced sensitivity"}, {"measurement": "22Rv1 tumor growth, monotherapy", "setting": "22Rv1 xenografts", "value": "partial inhibition"}, {"measurement": "number of apoptotic cells in 22Rv1 tumors, monotherapy", "setting": "22Rv1 xenografts", "value": "notably increased"}, {"measurement": "DU145 tumor growth, monotherapy", "setting": "DU145 xenografts", "value": "only partial inhibition of tumor growth"}]}
{"smiles": "CCN(CC)CCNC(=O)c1c(C)[nH]c(/C=C2\\C(=O)Nc3ccc(F)cc32)c1C", "note": "[Sunitinib]", "values": [{"measurement": "half-life at 1 μM", "setting": "[2]", "value": 10, "unit": "min"}, {"measurement": "microsomal CLint at 1 μM", "setting": "[2]", "value": 69, "unit": "µL/min/mg"}]}
